Source: PubChem BioAssay (several laboratories)
T cruzi inh = blocks replication of Trypanosoma cruzi | inhibition, % (test concentration not listed) | 1.4% of 300,000 active | T. cruzi beta-gal in NIH3T3, luminescence, 90 h;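 active = mean inhibition across valid replicates above about 55%, limit read from the data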;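 note: signal also drops with host cell toxicity which is not excluded here; 0% = plate median of DMSO wells and 100% = zero luminescence signal; higher percent means less beta-gal luminescence so fewer parasites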
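System: mouse NIH/3T3 fibroblasts infected with β-gal-expressing T. cruzi Tulahuen C4 / Input: NIH/3T3 cells, 5,000 per well / Buffer or medium: Low-serum DMEM with 2% FBS / Probe or stimulus: 5000 reporter trypomastigotes per well / Schedule: ≥90 h infection period, 3 h prior cell attachment / Measured by: GalScreen luminescence, 60 min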
NR3A LBD binder = modulates the human NR3A ligand-binding domain; NR3A LBD differential scanning fluorimetry, Tm shift; 0% = protein alone, 100% = glycine-bound protein; Tm shift relative to glycine control, % at 25 µM; 2.5% of 340,000 active;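 active = melting temperature shift of at least 10% of the positive control shift, at one fixed dose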
Beta cell apopt = blocks beta cell apoptosis. INS-1E cytokine-induced death, ATP luminescence, 48 h; percent of positive-control rescue, neutral wells zero. protection from apoptosis, % (test concentration not listed). 0.8% of 300,000 active;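 active = Every replicate reaches about 75%, or at least half do and their mean reaches it too, limit read from the data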;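 note: 0% = cytokine-treated negative control wells and 100% = positive control rescue; higher means more ATP so stronger rescue from cytokine killing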
CHOP inhibitor = blocks CHOP induction under ER stress; CHO-K1 CHOP-promoter luciferase, tunicamycin-induced, 15-18 h; inhibition, % at 10 µM; 3.8% of 220,000 active;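 active = compounds that reduced the stress-induced luciferase reporter signal by more than about 70% of percent inhibition, limit read from the data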;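 note: 0% = tunicamycin plus vehicle and 100% = wells without tunicamycin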
CSC inhib = cancer stem cell inhibition. cancer stem cell-like cells viability, luminescence. inhibition, % at 7.5 µM. 1.1% of 300,000 active; in the data active = inhibition above about 75%; tested in HMLE shEcad cells
PREPL inh = inhibits the human prolyl oligopeptidase-like enzyme; 0.68% of 320,000 active; recombinant PREPL, fluorescence polarization activity-based probe; inhibition, % at 5.96 µM; Q4J6C6; in the data active = inhibition above about 43%;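 note: 0% = enzyme with DMSO and 100% = wells lacking enzyme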
Target sequence (Q4J6C6 whole entry, looked up): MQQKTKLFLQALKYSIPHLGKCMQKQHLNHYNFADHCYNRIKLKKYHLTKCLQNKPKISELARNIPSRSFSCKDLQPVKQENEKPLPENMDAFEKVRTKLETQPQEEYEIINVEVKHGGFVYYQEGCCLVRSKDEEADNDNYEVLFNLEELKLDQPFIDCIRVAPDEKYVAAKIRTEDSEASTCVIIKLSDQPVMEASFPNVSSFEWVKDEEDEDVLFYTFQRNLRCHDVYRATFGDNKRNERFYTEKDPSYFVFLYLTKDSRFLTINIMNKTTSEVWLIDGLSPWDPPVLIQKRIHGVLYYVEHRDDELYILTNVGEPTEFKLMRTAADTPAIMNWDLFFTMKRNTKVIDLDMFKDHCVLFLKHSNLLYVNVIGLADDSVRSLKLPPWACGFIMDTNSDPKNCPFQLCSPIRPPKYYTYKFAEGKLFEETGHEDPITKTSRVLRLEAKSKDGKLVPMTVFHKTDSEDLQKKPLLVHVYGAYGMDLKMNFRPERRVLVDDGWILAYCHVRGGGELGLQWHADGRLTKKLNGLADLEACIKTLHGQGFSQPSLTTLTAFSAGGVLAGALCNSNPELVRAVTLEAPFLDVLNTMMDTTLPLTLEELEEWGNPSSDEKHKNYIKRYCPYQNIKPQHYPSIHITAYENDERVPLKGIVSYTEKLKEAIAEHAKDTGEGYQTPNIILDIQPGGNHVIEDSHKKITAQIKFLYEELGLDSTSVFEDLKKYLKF
Starred values were filed as active, the others as inactive; / = no result given. An excerpt weighted towards active compounds, which were near 6.7% of everything screened.

SMILES	T cruzi inh	NR3A LBD binder	Beta cell apopt	CHOP inhibitor	CSC inhib	PREPL inh
Cc1cc(NC(=O)CS(=O)(=O)c2ccc(Cl)cc2)no1	-8	-1	-3	/	-3	-3
O=C(Nc1cc(Cl)ccc1C(=O)O)c1ccc(CN2C(=O)c3ccccc3C2=O)cc1	-9	13*	-5	/	-5	-9
O=C(/C=C/c1ccco1)Nc1nc(-c2ccccc2)cs1	-68	-16	4	6	18	-5
COc1ccc(NC(=O)CSc2nnnn2-c2ccc(F)cc2)cc1	-4	14*	3	/	4	-4
O=S(=O)(c1ccc(F)cc1)N1CCC(n2cnc3ccccc32)CC1	5	1	-1	/	-2	-32
Cc1ccccc1CN1CCC(CNC(=O)C2CCCN(c3ncnc4c3nc3n4CCCCC3)C2)CC1 (centres undefined)	46	1	3	/	6	28
CCOc1ccc2nc(NC(=O)COC)sc2c1	16	-1	-1	1	-11	-6
C=CCNC1=C(Cl)C(=O)c2ccccc2C1=O	-13	-1	97*	5	43	17
O=C(NC(=S)NC1CCCC1)c1ccccc1	1	3	1	/	0	-9
CCNC(=S)Nc1cc2oc3ccccc3c2cc1OC	-26	7	1	/	13	3
COc1cccc(N2CCN(CC(=O)Nc3ccc(SC(F)F)cc3)CC2)c1	1	-9	-3	15	-2	31
CSc1ccc(S(=O)(=O)NCc2ccc(Cl)cc2Cl)cc1	-1	-4	-6	89*	0	-19
CCCCN(CC)CCCNC(=O)c1cc2cc3ccc(OC)cc3nc2o1	54	2	1	/	-28	-11
Cc1ccc(-c2nc3cc(Br)cnc3nc2-c2ccc(C)cc2)cc1	58*	-2	13	4	57	4
Cc1ccc(-c2nc(C(=O)NCCCN3CCOCC3)cc3c2[nH]c2ccccc23)cc1	57*	-4	/	/	-12	7
CCNc1c(NS(=O)(=O)c2ccc(F)c(Cl)c2)c(=O)oc2ccccc12	0	-1	-17	/	-3	-3
CCCn1cnnc1CNC(=O)C1CCC(=O)N(CCc2cccc(F)c2)C1 (centres undefined)	-6	-1	0	/	-3	6
O=C(NCCC1=CCCCC1)c1cccc2c1C(=O)N(C1CCCCC1)C2	27	-15	-4	85*	14	-2
Nn1c(SCC(=O)Nc2ccc3c(c2)OCO3)nnc1-c1ccncc1	-17	-1	0	-2	-8	4
O=C1OC(c2ccccc2)=N/C1=C\C=C\c1ccccc1[N+](=O)[O-]	-12	-8	-2	71*	-7	-10
CC(C)(C)c1ccc(OCCNCc2ccccc2)cc1	7	1	-1	/	38	-18
Nc1nc(NCc2ccco2)nc(Nc2ccc(F)cc2)c1[N+](=O)[O-]	-9	5	1	2	7	6
Cc1cc(=O)n(C)c(=O)n1CCCCCCOc1cccc([N+](=O)[O-])c1	7	-2	-2	22	-17	9
O=C(COc1ccccc1-c1ccccc1)N/N=C/c1cccc2ccccc12	41	6	-9	35	95*	-4
O=C(C#Cc1ccccc1)Nc1cccc(F)c1	20	8	97*	/	114*	2
SMILES	T cruzi inh	NR3A LBD binder	Beta cell apopt	CHOP inhibitor	CSC inhib	PREPL inh
COc1cc(NC(=O)c2ccc(OC)c([N+](=O)[O-])c2)ccc1NC(=O)c1ccco1	16	17*	7	55	10	7
CCC/C(=C1/c2ccccc2C(=O)N1c1ccccc1)c1ccc2[nH]ccc2c1	/	13*	19	/	135*	14
COc1ccccc1C(=O)NNC(=O)c1cccc(F)c1	-3	0	2	31	-2	2
O=C(O)c1cccc(NC(=S)NC(NC(=O)c2cccc([N+](=O)[O-])c2)C(Cl)(Cl)Cl)c1 (centres undefined)	37	-9	10	-12	-3	19
CC(=O)Oc1c(-c2ccco2)oc2ccccc2c1=O	-9	0	3	17	-1	-13
COc1ccc(/C=C/C(=O)NC(=S)Nc2cc3oc4ccccc4c3cc2OC)cc1	-14	-1	-7	24	-9	3
COc1ccccc1-c1sc2cc3c(cc2c1-c1ccc(OCCN2CCCCC2)cc1)OCO3	/	1	36	/	/	31
O=C(/C=C/c1cccc(Br)c1)c1ccc2c(c1)OCO2	12	2	-3	/	78*	-5
CCCC(=O)NC(c1ccccc1Cl)c1c(O)ccc2ccccc12 (centres undefined)	20	-7	2	15	9	2
Cc1nc2sccn2c(=O)c1S(=O)(=O)NCC1CCN(Cc2ccccc2Cl)CC1	11	12*	-3	/	0	11
CC1CCN(S(=O)(=O)c2ccc(NC(=O)CN3CCN(C)CC3)cc2)CC1	59*	1	-2	1	26	12
CC(C)OC(=O)c1c(NC(=O)c2cccs2)sc2c1CCCC2	-8	3	3	35	22	6
Cc1ccc(CNc2ccc([N+](=O)[O-])cc2C(N)=O)cc1	/	-1	-3	/	/	6
COc1ccc(-c2[nH]c3ccccc3c2SCCN)cc1	40	0	7	24	-13	55*
CCOc1ccc(OCc2ccc(C(=O)NN=Cc3ccc[nH]3)cc2)cc1	/	19*	123*	/	92*	15
Cc1ccc(C(=O)NC(=S)Nc2cccc3nsnc23)cc1	-12	0	/	1	-1	3
C/C(=N\NC(=O)c1ccn(C)n1)c1ccc(NC(=O)c2cccc(F)c2)cc1	2	16*	6	/	/	0
Cc1cc(C(=O)CN2C(=O)C(=O)N(CC(C)C)C2=O)c(C)n1C1CC1	/	1	-1	/	/	1
CC(C)C(NC(=O)c1ccc(Cl)c([N+](=O)[O-])c1)C(=O)NCc1ccccn1 (centres undefined)	/	2	1	/	-2	20
C=CCc1cccc(/C=N/NC(=O)CNc2ccccc2)c1O	52	6	90*	89*	63	11
CCC(=O)c1ccc(OCc2ccc(C(=O)c3ccccc3)cc2)cc1	33	4	26	53	10	-6
CN(C)CCCOC(=O)c1ccc(Cl)cc1Cl	62*	1	-5	18	8	14
Cc1ccc(OCC(O)CNCc2ccc(F)cc2)cc1 (centres undefined)	56*	-2	0	/	-15	-1
O=S(=O)(c1ccc(Cl)cc1)N1CCC(n2cnc3cc(C(F)(F)F)ccc32)CC1	56*	-1	10	/	85*	-4
C=CCn1c(-c2cc(-c3ccc(C)cc3)nc3ccccc23)n[nH]c1=S	33	-22	4	70*	/	1
Cc1cc2cc(CNC(=O)c3cc4ccccc4o3)ccc2n1C	65*	/	4	89*	-2	65*
CCCOc1ccc(C(=O)NNC(=S)NC(=O)c2cc(-c3ccc(Cl)cc3)nc3ccccc23)cc1	32	14*	37	72*	71	3
